The source made the active and inactive calls. The rule behind the calls is not given here.
What was measured:
T-cell line [1] = experiment: Immunosuppressive activity in human T cells assessed as reduction in anti-CD3/anti-CD28 antibody-induced cell proliferation incubated for 72 hrs by CFSE based flow cytometry; format: functional
In short: (§1)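 Cells (10^6 cells/mL) labelled with 2.5 μM CFSE at 37 °C for 10 min. T cells from healthy donors (95% purity) were activated with plate-bound anti-CD3 (2 μg/mL) plus soluble anti-CD28 (1 μg/mL). Alternatively, PBMCs were mixed with equal numbers of 3000-rad-irradiated allogeneic PBMCs. Cells were cultured with or without drug for 72 h in RPMI 1640 with 10% FBS, and CFSE dilution was read by flow cytometry. Unstimulated cells served as 0% and stimulated untreated cells as 100%. IC50 was calculated from these.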

T-cell line [2] = experiment: Induction of cell cycle arrest in anti-CD3/anti-CD28 antibody-stimulated human T cells assessed as accumulation at S phase at 0.1 uM incubated for 72 hrs by flow cytometry (reference value: 18.1%); format: functional
T-cell line [3] = experiment: Effect on anti-CD3/anti-CD28 antibody-induced cell activation in human T cells assessed as effect on CD25 expression at 1 uM incubated for 24 hrs by flow cytometry (reference value: 69.1%); format: functional
T-cell line [4] = experiment: Effect on anti-CD3/anti-CD28 antibody-induced cell activation in human T cells assessed as effect on CD25 expression at 0.2 uM incubated for 24 hrs by flow cytometry (reference value: 69.1%); format: functional
T-cell line [5] = experiment: Immunosuppressive activity in human T cells assessed as reduction in alloantigen stimulation-induced cell proliferation incubated for 72 hrs by CFSE based flow cytometry; format: functional; in short: as §1
T-cell line [6] = experiment: Cytotoxicity in human T cells assessed as reduction in cell viability at 20 to 320 uM incubated for 72 hrs by CCK8 assay; format: cell-based
In short: (§2)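 Naive human T cells or PBMCs (10^6 cells/mL) exposed to 20, 40, 80, 160 or 320 μM or vehicle for 72 h. Viability read by CCK-8 as OD450, with untreated cells set to 100%. Mean ± SEM, n = 5 per group, three independent experiments.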

PBMC = experiment: Cytotoxicity in human PBMC cells assessed as reduction in cell viability at 20 to 320 uM incubated for 72 hrs by CCK8 assay; format: cell-based; in short: as §2
T-cell line [7] = experiment: Effect on anti-CD3/anti-CD28 antibody-induced cell activation in human T cells assessed as effect on CD25 expression at 0.2 to 5 uM incubated for 24 hrs by flow cytometry; format: functional, cell-based
T-cell line [8] = experiment: Effect on anti-CD3/anti-CD28 antibody-induced cell activation in human T cells assessed as effect on CD69 expression at 0.2 to 5 uM incubated for 24 hrs by flow cytometry; format: functional, cell-based
T-cell line [9] = experiment: Induction of cell cycle arrest in anti-CD3/anti-CD28 antibody-stimulated human T cells assessed as accumulation at G0/G1 phase at 0.2 uM incubated for 72 hrs by flow cytometry (reference value: 66.6%); format: functional
T-cell line [10] = experiment: Induction of cell cycle arrest in anti-CD3/anti-CD28 antibody-stimulated human T cells assessed as accumulation at S phase at 0.2 uM incubated for 72 hrs by flow cytometry (reference value: 18.1%); format: functional
T-cell line [11] = experiment: Induction of cell cycle arrest in anti-CD3/anti-CD28 antibody-stimulated human T cells assessed as accumulation at G2/M phase at 0.2 uM incubated for 72 hrs by flow cytometry (reference value: 15.3%); format: functional
T-cell line [12] = experiment: Induction of cell cycle arrest in anti-CD3/anti-CD28 antibody-stimulated human T cells assessed as accumulation at G0/G1 phase at 1 uM incubated for 72 hrs by flow cytometry (reference value: 66.6%); format: functional
T-cell line [13] = experiment: Induction of cell cycle arrest in anti-CD3/anti-CD28 antibody-stimulated human T cells assessed as accumulation at S phase at 1 uM incubated for 72 hrs by flow cytometry (reference value: 18.1%); format: functional
T-cell line [14] = experiment: Induction of cell cycle arrest in anti-CD3/anti-CD28 antibody-stimulated human T cells assessed as accumulation at G2/M phase at 1 uM incubated for 72 hrs by flow cytometry (reference value: 15.3%); format: functional
T-cell line [15] = experiment: Induction of cell cycle arrest in anti-CD3/anti-CD28 antibody-stimulated human T cells assessed as accumulation at G0/G1 phase at 5 uM incubated for 72 hrs by flow cytometry (reference value: 66.6%); format: functional
T-cell line [16] = experiment: Induction of cell cycle arrest in anti-CD3/anti-CD28 antibody-stimulated human T cells assessed as accumulation at S phase at 5 uM incubated for 72 hrs by flow cytometry (reference value: 18.1%); format: functional
T-cell line [17] = experiment: Induction of cell cycle arrest in anti-CD3/anti-CD28 antibody-stimulated human T cells assessed as accumulation at G2/M phase at 5 uM incubated for 72 hrs by flow cytometry (reference value: 15.3%); format: functional
T-cell line [18] = experiment: Inhibition of IL6 production in anti-CD3/anti-CD28 antibody-stimulated human T cells at 0.2 to 5 uM incubated for 48 hrs by ELISA; format: functional, cell-based
In short: (§3)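 Human T cells (10^6 cells/mL) treated with 0.2, 1 or 5 μM drug, LY-294002 (50 μM) or vehicle and activated with anti-CD3 (2 μg/mL) plus soluble anti-CD28 (1 μg/mL) for 48 h. Supernatant IL-6 and IL-17 were quantified by ELISA against recombinant cytokine standard curves. Mean ± SEM, n = 5 per group, three independent experiments.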

T-cell line [19] = experiment: Inhibition of IL17 production in anti-CD3/anti-CD28 antibody-stimulated human T cells at 0.2 to 5 uM incubated for 48 hrs by ELISA; format: functional, cell-based; in short: as §3
T-cell line [20] = experiment: Effect on anti-CD3/anti-CD28 antibody-induced cell activation in human T cells assessed as effect on CD25 expression at 5 uM incubated for 24 hrs by flow cytometry (reference value: 69.1%); format: functional
T-cell line [21] = experiment: Effect on anti-CD3/anti-CD28 antibody-induced cell activation in human T cells assessed as effect on CD69 expression at 0.2 uM incubated for 24 hrs by flow cytometry (reference value: 41.2%); format: functional
T-cell line [22] = experiment: Effect on anti-CD3/anti-CD28 antibody-induced cell activation in human T cells assessed as effect on CD69 expression at 1 uM incubated for 24 hrs by flow cytometry (reference value: 41.2%); format: functional
T-cell line [23] = experiment: Effect on anti-CD3/anti-CD28 antibody-induced cell activation in human T cells assessed as effect on CD69 expression at 5 uM incubated for 24 hrs by flow cytometry (reference value: 41.2%); format: functional
T-cell line [24] = experiment: Effect on anti-CD3/anti-CD28 antibody-induced cell activation in human T cells assessed as effect on CD25 expression at 0.1 uM incubated for 24 hrs by flow cytometry (reference value: 69.1%); format: functional
T-cell line [25] = experiment: Effect on anti-CD3/anti-CD28 antibody-induced cell activation in human T cells assessed as effect on CD69 expression at 0.1 uM incubated for 24 hrs by flow cytometry (reference value: 41.2%); format: functional

Work on O=C1[C@H]2CN3CCC[C@]45CC[C@@]6(Nc7ccccc7[C@@]26[C@@H]34)[C@@]1(O)C5 yielded an IC50 (T-cell line [1]) of 25.4 µM.
Work on COC(=O)N1c2c(OC)cccc2[C@@]23[C@H]4CN5CCC[C@@](CC[C@]12C(=O)O)(CC4=O)[C@H]53 yielded an IC50 (T-cell line [1]) of 27.8 µM.
C[N+]12CCC[C@]34CC[C@@]5(Nc6ccccc6[C@]5(CC1)[C@H]32)[C@H](C(=O)[O-])C4 (some centres undefined) was tested, and the IC50 (T-cell line [1]) was 21.6 µM.
CC(=O)O[C@H]1C(=O)[C@@]2(C)[C@H]([C@H](OC(=O)c3ccccc3)[C@]3(O)C[C@H](OC(=O)[C@H](O)[C@@H](NC(=O)c4ccccc4)c4ccccc4)C(C)=C1C3(C)C)[C@]1(OC(C)=O)CO[C@@H]1C[C@@H]2O [PACLITAXEL] showed an Activity (T-cell line [2]) of 16.9%.
Work on CC[C@]12CCCn3ccc(c31)-c1ccccc1NC(=O)CC2 [RHAZINILAM] yielded an Activity (T-cell line [3]) of 70.3%, an Activity (T-cell line [4]) of 68.8% and an IC50 (T-cell line [1]) of 1 µM. The IC50 (T-cell line [5]) was 1.1 µM, the Activity (T-cell line [6]) was “Non-Toxic” and the Activity (PBMC) was “Non-Toxic”. The Activity (T-cell line [7]) was “inactive”, the Activity (T-cell line [8]) was “inactive” and the Activity (T-cell line [9]) was 66.5%. The Activity (T-cell line [10]) was 16.8%, the Activity (T-cell line [11]) was 16.7% and the Activity (T-cell line [12]) was 57.4%. It also gave an Activity (T-cell line [13]) of 19.7%, an Activity (T-cell line [14]) of 22.9% and an Activity (T-cell line [15]) of 42.1%. The Activity (T-cell line [16]) was 17.6%, the Activity (T-cell line [17]) was 40.3% and the inhibition (T-cell line [18]) was “Active”. The inhibition (T-cell line [19]) was “Active”, the Activity (T-cell line [20]) was 69.3% and the Activity (T-cell line [21]) was 41.1%. For the same compound, the Activity (T-cell line [22]) was 42.4% and the Activity (T-cell line [23]) was 41.6%.
C=CC[C@@H]1/C=C(\C)C[C@H](C)C[C@H](OC)[C@H]2O[C@@](O)(C(=O)C(=O)N3CCCC[C@H]3C(=O)O[C@H](/C(C)=C/[C@@H]3CC[C@@H](O)[C@H](OC)C3)[C@H](C)[C@@H](O)CC1=O)[C@H](C)C[C@@H]2OC [TACROLIMUS ANHYDROUS] showed an Activity (T-cell line [24]) of 6.8% and an Activity (T-cell line [25]) of 13.1%.
